≈ marks a conversion by molar mass, not a printed value.
Experiments:
[1] = tested on: Mycobacterium tuberculosis; assay: Antimycobacterial activity against multidrug-resistant Mycobacterium tuberculosis isolate 16833 assessed as reduction in bacterial cell growth incubated for 7 days by microplate alamar blue assay; type: functional; conditions: isolate 16833, 168 h
Outline: (§1)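 MABA: H37Rv or clinical MDR isolates (resistant to INH and RFP, Beijing Chest Hospital patients) grown to late log phase in 7H9 with glycerol, Tween 80 and ADC, washed, filtered and frozen. Two-fold compound dilutions with 2 × 10⁵ CFU per well, 37 °C; Alamar blue plus Tween 80 added on day 7, fluorescence (ex 530/em 590) read after 16–24 h. MIC = lowest concentration giving ≥90% fluorescence reduction versus mean of bacterium-only controls; RIF and INH as positive controls.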

[2] = tested on: Mycobacterium tuberculosis; assay: Antimycobacterial activity against multidrug-resistant Mycobacterium tuberculosis isolate 16995 assessed as reduction in bacterial cell growth incubated for 7 days by microplate alamar blue assay; type: functional; conditions: isolate 16995, 168 h; outline: as §1

| Compound | MIC90 [1] | MIC90 [2] |
| --- | --- | --- |
| NNC(=O)c1ccncc1 [ISONIAZID] | > 40 µg/mL | > 40 µg/mL |
| CCON=C1CCC(CN2CCN(c3nc(=O)c4cc(C(F)(F)F)cc([N+](=O)[O-])c4s3)[C@@H](C)C2)CC1 (some centres undefined) | < 0.016 µg/mL | < 0.016 µg/mL |
| O=c1nc(N2CCN(CC3CCCCC3)CC2)sc2c([N+](=O)[O-])cc(C(F)(F)F)cc12 [MACOZINONE] | < 0.016 µg/mL | < 0.016 µg/mL |
| CO[C@H]1/C=C/O[C@@]2(C)Oc3c(C)c(O)c4c(O)c(c(/C=N/N5CCN(C)CC5)c(O)c4c3C2=O)NC(=O)/C(C)=C\C=C\[C@H](C)[C@H](O)[C@@H](C)[C@@H](O)[C@@H](C)[C@H](OC(C)=O)[C@@H]1C [RIFAMPIN] | > 40 µg/mL | > 40 µg/mL |
| CCON=C1CCC(CN2CCN(c3nc(=O)c4cc(C(F)(F)F)cc([N+](=O)[O-])c4s3)[C@H](C)C2)CC1 (some centres undefined) | < 0.016 µg/mL | < 0.016 µg/mL |
| CO/N=C(\C)CCN1CCN(c2nc(=O)c3cc(C(F)(F)F)cc([N+](=O)[O-])c3s2)CC1 | 0.017 µg/mL (≈ 0.037 µM) | < 0.016 µg/mL |
| CCON=C1CCC(CN2CCN(c3nc(=O)c4cc(C(F)(F)F)cc([N+](=O)[O-])c4s3)CC2)CC1 (centres undefined) | < 0.016 µg/mL | < 0.016 µg/mL |
| CCON=C1CCC(CN2CCN(c3nc(=O)c4cc(C(F)(F)F)cc([N+](=O)[O-])c4s3)C[C@H]2C)CC1 (some centres undefined) | < 0.016 µg/mL | < 0.016 µg/mL |
| CON=C1CCC(CN2CCN(c3nc(=O)c4cc(C(F)(F)F)cc([N+](=O)[O-])c4s3)C[C@@H]2C)CC1 (some centres undefined) | < 0.016 µg/mL | < 0.016 µg/mL |
| CCON=C1CC(CN2CCN(c3nc(=O)c4cc(C(F)(F)F)cc([N+](=O)[O-])c4s3)CC2)C1 (centres undefined) | < 0.016 µg/mL | < 0.016 µg/mL |
| CCO/N=C(\C)CN1CCN(c2nc(=O)c3cc(C(F)(F)F)cc([N+](=O)[O-])c3s2)CC1 | < 0.016 µg/mL | 0.01 µg/mL (≈ 0.0218 µM) |
| CON=C1CCC(CN2CCN(c3nc(=O)c4cc(C(F)(F)F)cc([N+](=O)[O-])c4s3)CC2C)CC1 (centres undefined) | < 0.016 µg/mL | < 0.016 µg/mL |
| CCO/N=C(\C)CCN1CCN(c2nc(=O)c3cc(C(F)(F)F)cc([N+](=O)[O-])c3s2)CC1 | < 0.016 µg/mL | < 0.016 µg/mL |
| CCON=C1CCC(CN2CCN(c3nc(=O)c4cc(C(F)(F)F)cc([N+](=O)[O-])c4s3)CC2C)CC1 (centres undefined) | < 0.016 µg/mL | < 0.016 µg/mL |
| CCON=C1CCC(CN2CCN(c3nc(=O)c4cc(C(F)(F)F)cc([N+](=O)[O-])c4s3)C[C@@H]2C)CC1 (some centres undefined) | < 0.016 µg/mL | < 0.016 µg/mL |
| CON=C1CCC(CN2CCN(c3nc(=O)c4cc(C(F)(F)F)cc([N+](=O)[O-])c4s3)[C@@H](C)C2)CC1 (some centres undefined) | < 0.016 µg/mL | < 0.016 µg/mL |
| C/C(CN1CCN(c2nc(=O)c3cc(C(F)(F)F)cc([N+](=O)[O-])c3s2)CC1)=N\OCc1ccccc1 | < 0.016 µg/mL | 0.01 µg/mL (≈ 0.0192 µM) |
| CON=C1CCC(CN2CCN(c3nc(=O)c4cc(C(F)(F)F)cc([N+](=O)[O-])c4s3)C[C@H]2C)CC1 (some centres undefined) | < 0.016 µg/mL | < 0.016 µg/mL |
| C/C(CCN1CCN(c2nc(=O)c3cc(C(F)(F)F)cc([N+](=O)[O-])c3s2)CC1)=N\OCc1ccccc1 | < 0.016 µg/mL | < 0.016 µg/mL |
| CCON=C1CCC(CN2C(C)CN(c3nc(=O)c4cc(C(F)(F)F)cc([N+](=O)[O-])c4s3)CC2C)CC1 (centres undefined) | < 0.016 µg/mL | < 0.016 µg/mL |
| CON=C1CCC(CN2C(C)CN(c3nc(=O)c4cc(C(F)(F)F)cc([N+](=O)[O-])c4s3)CC2C)CC1 (centres undefined) | < 0.016 µg/mL | < 0.016 µg/mL |
| CON=C1CCC(CN2CCN(c3nc(=O)c4cc(C(F)(F)F)cc([N+](=O)[O-])c4s3)CC2)CC1 (centres undefined) | < 0.016 µg/mL | < 0.016 µg/mL |

From ChEMBL document CHEMBL4359877, “Identification of benzothiazinones containing an oxime functional moiety as new anti-tuberculosis agents” (Eur J Med Chem, 2019)
